Laboratory results reported in ChEMBL document CHEMBL1770048, “Synthesis and biological evaluation of a diazepanone-based library of liposidomycins analogs as MraY inhibitors” (Eur J Med Chem, 2011).

Key:
[1] = biological target: T1, Phospho-N-acetylmuramoyl-pentapeptide-transferase (Staphylococcus aureus, UniProt P0C1R8); assay: Inhibition of Staphylococcus aureus MraY after 30 mins
T1 sequence (P0C1R8 whole entry): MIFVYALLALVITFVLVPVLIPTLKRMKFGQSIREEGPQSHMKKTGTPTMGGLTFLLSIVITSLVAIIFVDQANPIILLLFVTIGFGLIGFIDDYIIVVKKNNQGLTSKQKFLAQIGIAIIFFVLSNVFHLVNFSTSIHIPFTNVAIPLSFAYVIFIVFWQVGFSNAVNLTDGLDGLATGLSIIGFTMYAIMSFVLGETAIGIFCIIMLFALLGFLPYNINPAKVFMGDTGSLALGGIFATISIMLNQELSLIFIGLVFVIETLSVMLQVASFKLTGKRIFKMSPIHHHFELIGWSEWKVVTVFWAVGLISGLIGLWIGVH
Method in brief: (§1)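 Started with enzyme, 30 min at 37 °C with shaking, stopped at 100 °C for 1 min. Lipid I separated from substrate by silica TLC (2-propanol/NH₄OH/water 6:3:1), spots quantified by radioactivity scanning. Residual activity relative to no-inhibitor control; IC50 from 7 inhibitor concentrations.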

[2] = Inhibition of Staphylococcus aureus MurG after 30 mins
Method in brief: (§2)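 MurG reaction in 12.5 μl: 200 mM Tris-HCl pH 7.5, 10 mM MgCl₂, 16 μM UDP-[¹⁴C]GlcNAc, 16 μM lipid I analog, 30% (v/v) DMSO (final) plus MurG. Run 30 min at 37 °C, stopped by 3 min boiling, lyophilized, redissolved in 2-propanol/NH₄OH/water (6:3:1). Lipid II resolved by silica TLC in the same solvent and counted by radioactivity scanning. Residual activity versus no-inhibitor control; IC50 from 7 concentrations.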

Staphylococcus aureus [3] = assay: Inhibition of Staphylococcus aureus MurG assessed as residual activity of enzyme at 2 mM after 30 mins; method in brief: as §2
[4] = biological target: T2, Phospho-N-acetylmuramoyl-pentapeptide-transferase (Staphylococcus aureus) (UniProt P0C1R8); assay: Inhibition of Staphylococcus aureus MraY assessed as residual activity of enzyme at 1 mM after 30 mins; method in brief: as §1
T2 sequence (whole entry): T1 sequence (P0C1R8 whole entry)

Staphylococcus aureus [5] = assay: Inhibition of Staphylococcus aureus MurG assessed as residual activity of enzyme at 1 mM after 30 mins; method in brief: as §2
[6] = biological target: T2, Phospho-N-acetylmuramoyl-pentapeptide-transferase (Staphylococcus aureus); assay: Inhibition of Staphylococcus aureus MraY assessed as residual activity of enzyme at 2 mM after 30 mins; settings: 1 mM, in the assay text read “at 1 mM” for “at 2 mM”; method in brief: as §1

| Compound | IC50 [1] [µM] | IC50 [2] [µM] | Activity (Staphylococcus aureus [3]) [%] | also measured |
| --- | --- | --- | --- | --- |
| CCCCCCCCCCCCCCCC(=O)O[C@H]1CN(C)[C@@H](CO[C@@H]2O[C@H](CN)[C@@H](O)[C@H]2O)C(=O)N[C@@H]1CO |  |  | 100 | Activity [4]: 75% |
| CCCCCCCCCCCCCCCC(=O)O[C@H]1CN(CCCCCn2ccc(=O)[nH]c2=O)[C@@H](COCc2ccccc2)C(=O)N[C@@H]1CO[Si](c1ccccc1)(c1ccccc1)C(C)(C)C | 1400 |  | 100 |  |
| CC(C)(C)[Si](OC[C@H]1NC(=O)[C@H](COCc2ccccc2)N(CCCCCn2ccc(=O)[nH]c2=O)C[C@@H]1O)(c1ccccc1)c1ccccc1 | 1600 |  |  | Activity (Staphylococcus aureus [5]): 100% |
| CCCCCCCCCCCCCCCC(=O)O[C@H]1CN(C)[C@@H](CO[C@@H]2O[C@H](CN)[C@H]3OC(CC)(CC)O[C@@H]23)C(=O)N[C@@H]1CO[Si](c1ccccc1)(c1ccccc1)C(C)(C)C | 1000 |  |  |  |
| CCCCCCCCCCCCCCCC(=O)O[C@H]1CN(CCCCCn2ccc(=O)[nH]c2=O)[C@@H](CO[C@@H]2O[C@H](CN)[C@@H](O)[C@H]2O)C(=O)N[C@@H]1CO[C@@H]1O[C@H](CN)[C@@H](O)[C@H]1O | 2800 | 130 |  |  |
| CCCCCCCCCCCCCCCC(=O)O[C@H]1CN(CCCCCn2ccc(=O)[nH]c2=O)[C@@H](CO[C@@H]2O[C@H](CN)[C@H]3OC(CC)(CC)O[C@@H]23)C(=O)N[C@@H]1CO[Si](c1ccccc1)(c1ccccc1)C(C)(C)C | 620 | 110 |  |  |
| CCCCCCCCCCCCCCCC(=O)O[C@H]1CN(C)[C@@H](CO[C@@H]2O[C@H](CN)[C@@H](O)[C@H]2O)C(=O)N[C@@H]1CO[Si](c1ccccc1)(c1ccccc1)C(C)(C)C |  | 150 |  | Activity [6]: 66% |
| CCCCCCCCCCCCCCCC(=O)O[C@H]1CN(C)[C@@H](CO)C(=O)N[C@@H]1CO | 1740 |  |  |  |

Second part, led by results:

| IC50 [1] [µM] | IC50 [2] [µM] | Activity (Staphylococcus aureus [3]) [%] | Compound | also measured |
| --- | --- | --- | --- | --- |
| 310 | 100 |  | CCCCCCCCCCCCCCCC(=O)O[C@H]1CN(CCCCCn2ccc(=O)[nH]c2=O)[C@@H](CO[C@@H]2O[C@H](CN)[C@H]3OC(CC)(CC)O[C@@H]23)C(=O)N[C@@H]1CO[C@@H]1O[C@H](CN)[C@H]2OC(CC)(CC)O[C@@H]12 |  |
| 220 | 530 |  | CCCCCCCCCCCCCCCC(=O)O[C@H]1CN(CCCCCn2ccc(=O)[nH]c2=O)[C@@H](CO[C@@H]2O[C@H](CN)[C@@H](O)[C@H]2O)C(=O)N[C@@H]1CO |  |
| 190 |  | 100 | CCCCCCCCCCCCCCCC(=O)O[C@H]1CN(CCCCCn2ccc(=O)[nH]c2=O)[C@@H](CO[C@@H]2O[C@H](CN=[N+]=[N-])[C@H]3OC(CC)(CC)O[C@@H]23)C(=O)N[C@@H]1CO[Si](c1ccccc1)(c1ccccc1)C(C)(C)C |  |
| 380 |  | 66 | CCCCCCCCCCCCCCCC(=O)O[C@H]1CN(CCCCCn2ccc(=O)[nH]c2=O)[C@@H](CO)C(=O)N[C@@H]1CO[Si](c1ccccc1)(c1ccccc1)C(C)(C)C |  |
| 420 |  | 87 | CCCCCCCCCCCCCCCC(=O)O[C@H]1CN(CCCCCn2ccc(=O)[nH]c2=O)[C@@H](CO[C@@H]2O[C@H](CN=[N+]=[N-])[C@H]3OC(CC)(CC)O[C@@H]23)C(=O)N[C@@H]1CO[C@@H]1O[C@H](CN=[N+]=[N-])[C@H]2OC(CC)(CC)O[C@@H]12 |  |
| 270 |  | 100 | CCCCCCCCCCCCCCCC(=O)O[C@H]1CN(CCCCCn2ccc(=O)[nH]c2=O)[C@@H](CO)C(=O)N[C@@H]1CO |  |
| 120 | 185 |  | CCCCCCCCCCCCCCCC(=O)O[C@H]1CN(CCCCCn2ccc(=O)[nH]c2=O)[C@@H](CO[C@@H]2O[C@H](CN)[C@@H](O)[C@H]2O)C(=O)N[C@@H]1CO[Si](c1ccccc1)(c1ccccc1)C(C)(C)C |  |
